Source: ChEMBL document CHEMBL3621046, “Discovery of a potent enoyl-acyl carrier protein reductase (FabI) inhibitor suitable for antistaphylococcal agent” (Bioorg Med Chem Lett, 2015)
≈ marks a conversion by molar mass, not a printed value.

How the values were obtained:
[1] = target: T1, Enoyl-[acyl-carrier-protein] reductase [NADPH] FabI (Staphylococcus aureus, UniProt Q6GI75); assay: Inhibition of Staphylococcus aureus FabI assessed as reduction in inhibition of reduction of trans-2-octenoyl N-acetylcysteamine substrate by spectrophotometry
T1 sequence (Q6GI75 whole entry): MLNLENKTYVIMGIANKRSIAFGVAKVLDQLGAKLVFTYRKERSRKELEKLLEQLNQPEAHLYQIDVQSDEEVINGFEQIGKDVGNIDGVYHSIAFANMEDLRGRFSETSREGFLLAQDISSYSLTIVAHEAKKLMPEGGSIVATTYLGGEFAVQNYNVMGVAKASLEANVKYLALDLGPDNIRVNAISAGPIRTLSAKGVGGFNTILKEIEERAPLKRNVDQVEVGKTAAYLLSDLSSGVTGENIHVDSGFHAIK

Staphylococcus aureus [2] = assay: Antibacterial activity against Staphylococcus aureus incubated for 18 hrs by agar dilution method; type: functional
Staphylococcus aureus [3] = assay: Antibacterial activity against methicillin-resistant Staphylococcus aureus incubated for 18 hrs by agar dilution method; type: functional
Method in brief: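 Agar dilution. Strains were grown 18 h at 37 °C with shaking in Fleisch extract broth (beef extract 1%, peptone 1%, NaCl 0.3%, Na₂HPO₄ 0.2%, pH 7.4–7.5), then diluted 100-fold. Plates incubated 37 °C, 18 h. MIC is the lowest concentration preventing growth.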

[4] = Volume of distribution at steady state in ICR mouse at 10 mg/kg, iv after 5 mins to 6 hrs; type: ADME, organism-based; settings: in vivo, read-out: Vdss
[5] = AUClast in ICR mouse at 10 mg/kg, po after 5 mins to 6 hrs; type: ADME, organism-based; parameters: dose 10 mg/kg, time upper 6 hr, time lower 0.083 hr, route oral; settings: in vivo
[6] = AUC (0 to infinity) in ICR mouse at 10 mg/kg, po after 5 mins to 6 hrs; type: ADME, organism-based; parameters: dose 10 mg/kg, time infinity, route oral; settings: in vivo
[7] = AUC (0 to infinity) in ICR mouse at 10 mg/kg, iv after 5 mins to 6 hrs; type: ADME, organism-based; parameters: dose 10 mg/kg, time infinity, route intravenous; settings: in vivo
[8] = Oral bioavailability in ICR mouse at 10 mg/kg after 5 mins to 6 hrs; type: ADME, organism-based; settings: in vivo
[9] = Clearance in ICR mouse at 10 mg/kg, iv after 5 mins to 6 hrs; type: ADME, organism-based; settings: in vivo
[10] = Cmax in ICR mouse at 10 mg/kg, po after 5 mins to 6 hrs; type: ADME, organism-based; parameters: dose 10 mg/kg, route oral; settings: in vivo
[11] = AUClast in ICR mouse at 10 mg/kg, iv after 5 mins to 6 hrs; type: ADME, organism-based; parameters: time lower 0.083 hr, dose 10 mg/kg, time upper 6 hr, route intravenous; settings: in vivo
[12] = Mean residence time in ICR mouse at 10 mg/kg, iv after 5 mins to 6 hrs; type: ADME, organism-based; settings: in vivo
[13] = Terminal half life in ICR mouse at 10 mg/kg, po after 5 mins to 6 hrs; type: ADME, organism-based; settings: in vivo, read-out: beta t1/2
[14] = Terminal half life in ICR mouse at 10 mg/kg, iv after 5 mins to 6 hrs; type: ADME, organism-based; settings: in vivo, read-out: beta t1/2
[15] = Tmax in ICR mouse at 10 mg/kg, po after 5 mins to 6 hrs; type: ADME, organism-based; settings: in vivo

| SMILES | IC50 [1] [µM] | MIC (Staphylococcus aureus [2]) [mg/L] | MIC (Staphylococcus aureus [3]) [mg/L] | other results |
| --- | --- | --- | --- | --- |
| Cc1ccc(Oc2coc(/C=C/c3ccoc3)cc2=O)c(C)c1 | 2.29 | > 20 |  |  |
| O=c1cc(COc2ccccc2)n(C2CC2)cc1Oc1cccc(Cl)c1Cl | 1.5 | 3.12 (≈ 7.77 µM) | 6.25 (≈ 15.5 µM) |  |
| O=c1cc(COc2ccccc2)[nH]cc1Oc1c(Cl)cccc1Cl | 4.98 | 3.12 (≈ 8.63 µM) | 3.12 (≈ 8.63 µM) |  |
| Cn1cc(Oc2c(Cl)cccc2Cl)c(=O)cc1COc1ccccc1 | 0.72 | 0.195 (≈ 0.518 µM) | 0.195 (≈ 0.518 µM) |  |
| O=c1cc(COc2ccccc2)n(C2CC2)cc1Oc1c(Cl)cccc1Cl | 6.43 | 3.12 (≈ 7.77 µM) | 3.12 (≈ 7.77 µM) |  |
| O=c1cc(COc2ccccc2)[nH]cc1Oc1cccc([N+](=O)[O-])c1Cl | 11.7 | > 20 |  |  |
| Cn1cc(Oc2cccc([N+](=O)[O-])c2Cl)c(=O)cc1COc1ccccc1 | 0.66 | 0.781 (≈ 2.02 µM) | 3.12 (≈ 8.08 µM) |  |
| O=c1cc(COc2ccccc2)n(C2CC2)cc1Oc1cccc([N+](=O)[O-])c1Cl | 17.6 | > 20 |  |  |
| COCc1cc(=O)c(Oc2ccc(Cl)cc2)co1 | 5.2 | 6.25 (≈ 23.4 µM) |  |  |
| O=c1cc(COc2ccccc2)occ1Oc1ccc(Cl)cc1Cl | 0.68 | 3.12 (≈ 8.6 µM) | 6.25 (≈ 17.2 µM) |  |
| Cc1cc(Cl)ccc1Oc1coc(COc2ccccc2)cc1=O | 0.45 | 1.56 (≈ 4.56 µM) | 6.25 (≈ 18.2 µM) |  |
| Cc1ccc(Oc2coc(COc3ccccc3)cc2=O)c(C)c1 | 0.38 | 1.56 (≈ 4.85 µM) | 1.56 (≈ 4.85 µM) |  |
| O=c1cc(COc2ccccc2)occ1Oc1cccc(Cl)c1Cl | 1.25 | 6.25 (≈ 17.2 µM) | 12.5 (≈ 34.4 µM) |  |
| O=c1cc(COc2ccccc2)occ1Oc1c(Cl)cccc1Cl | 1.42 | 6.25 (≈ 17.2 µM) | 12.5 (≈ 34.4 µM) |  |
| Cc1c(Oc2coc(COc3ccccc3)cc2=O)cccc1[N+](=O)[O-] | 3.52 | 12.5 (≈ 35.4 µM) | 12.5 (≈ 35.4 µM) |  |
| Cc1cc(Cl)ccc1Oc1coc(/C=C/c2ccccc2)cc1=O | 4.88 | > 20 |  |  |
| Cc1cc(Cl)ccc1Oc1coc(/C=C/c2ccoc2)cc1=O | 2.45 | > 20 |  |  |
| Cc1cc(Cl)ccc1Oc1coc(/C=C/c2ccco2)cc1=O | 3.89 | > 20 |  |  |
| Cc1cc(Cl)ccc1Oc1coc(/C=C/c2cccnc2)cc1=O | 2.94 | > 20 |  |  |
| Cc1cc(Cl)ccc1Oc1coc(/C=C/c2ccsc2)cc1=O | 3.12 | > 20 |  |  |
| Cc1cc(Cl)ccc1Oc1coc(/C=C/c2cccs2)cc1=O | 4.57 | > 20 |  |  |
| Cc1cc(Cl)ccc1Oc1coc(/C=C/c2ccc[nH]2)cc1=O | 5.82 | > 20 |  |  |
| CCC/C=C/c1cc(=O)c(Oc2ccc(Cl)cc2C)co1 | 6.44 | > 20 |  |  |
| Cc1cc(Cl)ccc1Oc1coc(/C=C/C(C)C)cc1=O | 5.78 | > 20 |  |  |
| O=c1cc(/C=C/c2ccccc2)occ1Oc1ccc(Cl)cc1Cl | 4.53 | > 20 |  |  |
| O=c1cc(/C=C/c2ccoc2)occ1Oc1ccc(Cl)cc1Cl | 1.89 | > 20 |  |  |
| O=c1cc(/C=C/c2cccnc2)occ1Oc1ccc(Cl)cc1Cl | 2.04 | > 20 |  |  |

| SMILES | IC50 [1] [µM] | MIC (Staphylococcus aureus [2]) [mg/L] | MIC (Staphylococcus aureus [3]) [mg/L] | other results |
| --- | --- | --- | --- | --- |
| Cc1ccc(Oc2coc(/C=C/c3ccccc3)cc2=O)c(C)c1 | 5.33 | > 20 |  |  |
| Cc1ccc(Oc2coc(/C=C/c3cccnc3)cc2=O)c(C)c1 | 3.48 | > 20 |  |  |
| O=c1cc(/C=C/c2ccccc2)occ1Oc1cccc(Cl)c1Cl | 6.73 | > 20 |  |  |
| O=c1cc(/C=C/c2ccoc2)occ1Oc1cccc(Cl)c1Cl | 5.68 | > 20 |  |  |
| O=c1cc(/C=C/c2cccnc2)occ1Oc1cccc(Cl)c1Cl | 3.44 | > 20 |  |  |
| O=c1cc(/C=C/c2ccccc2)occ1Oc1c(Cl)cccc1Cl | 4.79 | > 20 |  |  |
| O=c1cc(/C=C/c2ccoc2)occ1Oc1c(Cl)cccc1Cl | 4.12 | > 20 |  |  |
| O=c1cc(/C=C/c2cccnc2)occ1Oc1c(Cl)cccc1Cl | 3.74 | > 20 |  |  |
| O=c1cc(COc2ccccc2)[nH]cc1Oc1ccc(Cl)cc1Cl | 1.82 | 0.781 (≈ 2.16 µM) | 1.56 (≈ 4.32 µM) |  |
| Cn1cc(Oc2ccc(Cl)cc2Cl)c(=O)cc1COc1ccccc1 | 0.12 | 0.195 (≈ 0.518 µM) | 0.195 (≈ 0.518 µM) |  |
| O=c1cc(COc2ccccc2)n(C2CC2)cc1Oc1ccc(Cl)cc1Cl | 0.48 | 1.56 (≈ 3.89 µM) | 1.56 (≈ 3.89 µM) |  |
| CCCCn1cc(Oc2ccc(Cl)cc2Cl)c(=O)cc1COc1ccccc1 | 1.25 | 6.25 (≈ 14.9 µM) | 6.25 (≈ 14.9 µM) |  |
| O=c1cc(COc2ccccc2)n(Cc2ccccc2)cc1Oc1ccc(Cl)cc1Cl | 1.42 | 6.25 (≈ 13.8 µM) | 12.5 (≈ 27.6 µM) |  |
| Cc1cc(Cl)ccc1Oc1c[nH]c(COc2ccccc2)cc1=O | 0.4 | 1.56 (≈ 4.57 µM) | 1.56 (≈ 4.57 µM) |  |
| Cc1cc(Cl)ccc1Oc1cn(C)c(COc2ccccc2)cc1=O | 0.11 | 0.098 (≈ 0.275 µM) | 0.098 (≈ 0.275 µM) |  |
| Cc1cc(Cl)ccc1Oc1cn(C2CC2)c(COc2ccccc2)cc1=O | 0.47 | 0.391 (≈ 1.02 µM) | 0.781 (≈ 2.05 µM) |  |
| CCCCn1cc(Oc2ccc(Cl)cc2C)c(=O)cc1COc1ccccc1 | 0.63 | 3.12 (≈ 7.85 µM) | 3.12 (≈ 7.85 µM) |  |
| Cc1cc(Cl)ccc1Oc1cn(Cc2ccccc2)c(COc2ccccc2)cc1=O | 0.65 | 3.12 (≈ 7.24 µM) | 6.25 (≈ 14.5 µM) |  |
| Cc1ccc(Oc2c[nH]c(COc3ccccc3)cc2=O)c(C)c1 | 1.14 | 0.781 (≈ 2.43 µM) | 1.56 (≈ 4.86 µM) |  |
| Cc1ccc(Oc2cn(C)c(COc3ccccc3)cc2=O)c(C)c1 | 0.08 | 0.049 (≈ 0.146 µM) | 0.049 (≈ 0.146 µM) | Vd [4]: 1.03 L/kg; AUC(0-t) [5]: 2.48 µg·h/mL; AUC(0-inf) [6]: 2.49 µg·h/mL; AUC(0-inf) [7]: 5.92 µg·h/mL; bioavailability [8]: 41.9%; clearance [9]: 1.69 L/h/kg; Cmax [10]: 4.04 µg/mL; AUC(0-t) [11]: 5.91 µg·h/mL; MRT [12]: 36.5 min; half-life [13]: 33.9 min; half-life [14]: 47.9 min; Tmax [15]: 5 min |
| Cc1ccc(Oc2cn(C3CC3)c(COc3ccccc3)cc2=O)c(C)c1 | 3.17 | 0.391 (≈ 1.08 µM) | 1.56 (≈ 4.32 µM) |  |
| CCCCn1cc(Oc2ccc(C)cc2C)c(=O)cc1COc1ccccc1 | 1 | 0.781 (≈ 2.07 µM) | 1.56 (≈ 4.14 µM) |  |
| Cc1ccc(Oc2cn(Cc3ccccc3)c(COc3ccccc3)cc2=O)c(C)c1 | 2.69 | 1.56 (≈ 3.8 µM) | 3.12 (≈ 7.59 µM) |  |
| O=c1cc(COc2ccccc2)[nH]cc1Oc1cccc(Cl)c1Cl | 0.84 | 1.56 (≈ 4.32 µM) | 1.56 (≈ 4.32 µM) |  |
| Cn1cc(Oc2cccc(Cl)c2Cl)c(=O)cc1COc1ccccc1 | 0.22 | 0.195 (≈ 0.518 µM) | 0.195 (≈ 0.518 µM) |  |
| CC(=O)NC[C@H]1CN(c2ccc(N3CCOCC3)c(F)c2)C(=O)O1 [LINEZOLID] |  |  | 0.781 (≈ 2.32 µM) |  |
| Oc1cc(Cl)ccc1Oc1ccc(Cl)cc1Cl [TRICLOSAN] |  | 0.391 (≈ 1.35 µM) |  |  |
